According to ChEMBL document CHEMBL5724801, “EUbOPEN Chemogenomics Library - Multiplex” (2024):
“And” between values parts separate entries of the source, which are not always exact repeats. Equal values may be shown once.

These compounds were tested on HEK-293T (assay: Multiplex assay against HEK293T). Conditions: human, 12 h, 1 µM, compound concentration 1 uM.
Type: toxicity, cell-based
How it was run: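 Live cells were stained at seeding with Hoechst33342, BioTracker Green Microtubule Cytoskeleton Dye, MitoTracker Red and Annexin V Alexa Fluor 680, then imaged on a CQ1 microscope at 37°C and 5% CO2 after compound addition. CellPathfinder machine-learning gating split cells into Hoechst high-intensity objects or normal cells. Normal cells were split into healthy, pyknosed or fragmented nuclei, and pyknosed cells into mitotic or apoptotic. Tubulin, mitochondrial-mass and membrane-permeability phenotypes are per cents of healthy-nucleus cells.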

SMILES | Population Fragmented Nuclei (%) | Population Healthy Nuclei (%) | Population Hoechst High Intensity Objects (%) | Population Membrane Permeable-Phenotype (%) | Population Mitotic Cells (%) | Population Normal (%) | Population Pyknosed Nuclei (%) | Population Tubulin-Different-Phenotype (%) | Total Cell Count | Population Apoptotic (%)
CCN1CCN(Cc2ccc(Nc3ncc(F)c(-c4cc(F)c5nc(C)n(C(C)C)c5c4)n3)nc2)CC1.CS(=O)(=O)O | 2.72% and 5.37% | 46.26% and 18.79% | 1.01% and 0% | 0.74% and 0% | 90.67% and 79.65% | 98.99% and 100% | 51.02% and 75.84% | 23.53% and 64.29% | 297 and 149 | 
CC(C)c1noc(N2CCC(COc3ccc(-c4ccc(S(C)(=O)=O)cc4)nc3)CC2)n1 [GSK-1292263] | 8% and 6% | 78% and 86% | 5% and 6% | 0% | 62% and 74% | 94% and 93% | 12% and 7% | 32% and 13% | 440 and 522 | 37% and 25%
O=c1cccc2n1C[C@@H]1CNC[C@H]2C1 [CYTISINICLINE] | 1.29% and 6.54% | 52.75% and 22.22% | 0.64% and 0% | 0.61% and 0% | 86.62% and 78.9% | 99.36% and 100% | 45.95% and 71.24% |  | 311 and 153 | 13.38% and 21.1%
CCc1nn2c(C)cc(C)nc2c1Cc1ccc(-c2nnc(C3CCNCC3)o2)cc1 | 9% and 7% | 80% and 78% | 7% and 5% | 0% | 64% and 48% | 92% and 94% | 10% and 13% | 37% and 19% | 401 and 395 | 35% and 51%

Same assay, conditions: human, 12 h, 1 µM, compound concentration 1 uM

SMILES | Population Mitochondria Different-Phenotype (%)
CC(C)c1noc(N2CCC(COc3ccc(-c4ccc(S(C)(=O)=O)cc4)nc3)CC2)n1 [GSK-1292263] | 42% and 53%
O=c1cccc2n1C[C@@H]1CNC[C@H]2C1 [CYTISINICLINE] | 39.26% and 17.65%
CCc1nn2c(C)cc(C)nc2c1Cc1ccc(-c2nnc(C3CCNCC3)o2)cc1 | 54% and 62%

Same assay, conditions: human, 12 h, 10 µM, compound concentration 10 uM

SMILES | Population Fragmented Nuclei (%) | Population Hoechst High Intensity Objects (%) | Population Membrane Permeable-Phenotype (%) | Population Mitochondria Different-Phenotype (%) | Population Mitotic Cells (%) | Population Normal (%) | Population Pyknosed Nuclei (%) | Population Tubulin-Different-Phenotype (%) | Total Cell Count | Population Apoptotic (%)
CCN1CCN(Cc2ccc(Nc3ncc(F)c(-c4cc(F)c5nc(C)n(C(C)C)c5c4)n3)nc2)CC1.CS(=O)(=O)O | 1.2% and 2.36% | 0.4% and 0% | 0% | 53.85% and 28.57% | 88.21% and 74.36% | 99.6% and 100% | 78% and 92.13% | 84.62% and 28.57% | 251 and 127 | 
CC(C)c1noc(N2CCC(COc3ccc(-c4ccc(S(C)(=O)=O)cc4)nc3)CC2)n1 [GSK-1292263] | 6% and 7% | 13% and 16% | 0% | 69% and 77% | 50% and 56% | 86% and 83% | 22% and 13% | 55% and 40% | 311 and 279 | 50% and 43%
O=c1cccc2n1C[C@@H]1CNC[C@H]2C1 [CYTISINICLINE] | 3.17% and 4.62% | 0% | 0.66% and 0% | 17.11% and 7.41% | 84.55% and 89.86% | 100% | 43.31% and 79.77% |  | 284 and 173 | 15.45% and 10.14%
CCc1nn2c(C)cc(C)nc2c1Cc1ccc(-c2nnc(C3CCNCC3)o2)cc1 | 6% and 4% | 11% and 12% | 0% | 85% and 86% | 36% and 43% | 88% and 87% | 25% and 17% | 65% and 48% | 319 and 293 | 63% and 56%

Same assay, conditions: human, 12 h, 10 µM, compound concentration 10 uM

SMILES | Population Healthy Nuclei (%)
CC(C)c1noc(N2CCC(COc3ccc(-c4ccc(S(C)(=O)=O)cc4)nc3)CC2)n1 [GSK-1292263] | 71% and 78%
CCc1nn2c(C)cc(C)nc2c1Cc1ccc(-c2nnc(C3CCNCC3)o2)cc1 | 68% and 78%

Same assay, conditions: human, 24 h, 1 µM, compound concentration 1 uM

SMILES | Population Fragmented Nuclei (%) | Population Healthy Nuclei (%) | Population Hoechst High Intensity Objects (%) | Population Membrane Permeable-Phenotype (%) | Population Mitochondria Different-Phenotype (%) | Population Mitotic Cells (%) | Population Normal (%) | Population Pyknosed Nuclei (%) | Population Tubulin-Different-Phenotype (%) | Total Cell Count
CCN1CCN(Cc2ccc(Nc3ncc(F)c(-c4cc(F)c5nc(C)n(C(C)C)c5c4)n3)nc2)CC1.CS(=O)(=O)O | 1.38% and 4.83% | 71.43% and 24.14% | 0.23% and 0% | 2.9% and 2.86% | 26.13% and 22.86% | 82.2% and 83.5% | 99.77% and 100% | 27.19% and 71.03% | 47.42% and 25.71% | 435 and 145
CC(C)c1noc(N2CCC(COc3ccc(-c4ccc(S(C)(=O)=O)cc4)nc3)CC2)n1 [GSK-1292263] | 8% and 7% | 78% and 82% | 5% and 3% | 0% | 27% and 29% | 76% and 74% | 94% and 96% | 12% and 9% | 25% and 9% | 545 and 608
O=c1cccc2n1C[C@@H]1CNC[C@H]2C1 [CYTISINICLINE] | 1.39% and 3.33% | 75.5% and 36.67% | 0.2% and 0% | 1.32% and 5.45% | 17.41% and 14.55% | 84.48% and 74.44% | 99.8% and 100% | 23.11% and 60% | 11.08% and 16.36% | 
CCc1nn2c(C)cc(C)nc2c1Cc1ccc(-c2nnc(C3CCNCC3)o2)cc1 | 10% and 7% | 76% and 78% | 4% and 5% | 0% | 36% and 50% | 55% and 65% | 95% and 94% | 13% | 23% and 19% | 529 and 542

Same assay, conditions: human, 24 h, 1 µM, compound concentration 1 uM

SMILES | Population Apoptotic (%)
CC(C)c1noc(N2CCC(COc3ccc(-c4ccc(S(C)(=O)=O)cc4)nc3)CC2)n1 [GSK-1292263] | 23% and 25%
O=c1cccc2n1C[C@@H]1CNC[C@H]2C1 [CYTISINICLINE] | 15.52% and 25.56%
CCc1nn2c(C)cc(C)nc2c1Cc1ccc(-c2nnc(C3CCNCC3)o2)cc1 | 44% and 34%

Same assay, conditions: human, 24 h, 10 µM, compound concentration 10 uM

SMILES | Population Fragmented Nuclei (%) | Population Healthy Nuclei (%) | Population Hoechst High Intensity Objects (%) | Population Membrane Permeable-Phenotype (%) | Population Mitochondria Different-Phenotype (%) | Population Mitotic Cells (%) | Population Normal (%) | Population Pyknosed Nuclei (%) | Population Tubulin-Different-Phenotype (%) | Total Cell Count
CCN1CCN(Cc2ccc(Nc3ncc(F)c(-c4cc(F)c5nc(C)n(C(C)C)c5c4)n3)nc2)CC1.CS(=O)(=O)O | 0.69% and 4.07% | 25.86% and 10.57% | 0% | 0% and 23.08% | 52% and 38.46% | 64.32% and 55.24% | 100% | 73.45% and 85.37% | 93.33% and 53.85% | 290 and 123
CC(C)c1noc(N2CCC(COc3ccc(-c4ccc(S(C)(=O)=O)cc4)nc3)CC2)n1 [GSK-1292263] | 8% and 11% | 79% and 74% | 8% and 10% | 0% | 58% and 59% | 35% and 53% | 91% and 89% | 12% and 13% | 49% and 28% | 384 and 354
O=c1cccc2n1C[C@@H]1CNC[C@H]2C1 [CYTISINICLINE] | 2.13% and 5.14% | 81.43% and 42.99% | 0% | 0.24% and 0% | 15.44% and 7.61% | 81.18% and 85.59% | 100% |  | 7.6% and 1.09% | 517 and 214
CCc1nn2c(C)cc(C)nc2c1Cc1ccc(-c2nnc(C3CCNCC3)o2)cc1 | 11% and 10% | 72% and 77% | 5% and 7% | 0% | 73% and 78% | 30% and 58% | 94% and 92% | 15% and 11% | 50% and 45% | 448 and 389

Same assay, conditions: human, 24 h, 10 µM, compound concentration 10 uM

SMILES | Population Apoptotic (%)
CC(C)c1noc(N2CCC(COc3ccc(-c4ccc(S(C)(=O)=O)cc4)nc3)CC2)n1 [GSK-1292263] | 64% and 46%
O=c1cccc2n1C[C@@H]1CNC[C@H]2C1 [CYTISINICLINE] | 18.82% and 14.41%
CCc1nn2c(C)cc(C)nc2c1Cc1ccc(-c2nnc(C3CCNCC3)o2)cc1 | 69% and 41%

Same assay, conditions: human, 48 h, 1 µM, compound concentration 1 uM

SMILES | Population Fragmented Nuclei (%) | Population Healthy Nuclei (%) | Population Hoechst High Intensity Objects (%) | Population Membrane Permeable-Phenotype (%) | Population Mitochondria Different-Phenotype (%) | Population Mitotic Cells (%) | Population Normal (%) | Population Apoptotic (%) | Population Pyknosed Nuclei (%) | Population Tubulin-Different-Phenotype (%)
CCN1CCN(Cc2ccc(Nc3ncc(F)c(-c4cc(F)c5nc(C)n(C(C)C)c5c4)n3)nc2)CC1.CS(=O)(=O)O | 2.67% and 1.8% | 85.01% and 53.89% | 0.13% and 0% | 9.27% and 2.22% | 37.67% and 48.89% | 82.47% and 79.73% | 99.87% and 100% |  |  | 
CC(C)c1noc(N2CCC(COc3ccc(-c4ccc(S(C)(=O)=O)cc4)nc3)CC2)n1 [GSK-1292263] | 10% | 81% and 83% | 3% and 1% | 1% | 23% and 14% | 77% and 76% | 96% and 98% | 22% and 23% | 8% and 5% | 14% and 10%
O=c1cccc2n1C[C@@H]1CNC[C@H]2C1 [CYTISINICLINE] | 2.45% and 3.98% | 88.37% and 61.69% | 0% | 2.27% and 1.61% | 16.42% and 20.97% | 94.29% and 66.67% | 100% |  |  | 
CCc1nn2c(C)cc(C)nc2c1Cc1ccc(-c2nnc(C3CCNCC3)o2)cc1 | 12% and 11% | 79% and 83% | 2% and 5% | 0% | 25% and 24% | 71% and 67% | 97% and 94% | 28% and 32% | 8% and 5% | 15% and 10%

Same assay, conditions: human, 48 h, 1 µM, compound concentration 1 uM

SMILES | Total Cell Count
CC(C)c1noc(N2CCC(COc3ccc(-c4ccc(S(C)(=O)=O)cc4)nc3)CC2)n1 [GSK-1292263] | 865 and 882
CCc1nn2c(C)cc(C)nc2c1Cc1ccc(-c2nnc(C3CCNCC3)o2)cc1 | 842 and 829

Same assay, conditions: human, 48 h, 10 µM, compound concentration 10 uM

SMILES | Population Fragmented Nuclei (%) | Population Healthy Nuclei (%) | Population Hoechst High Intensity Objects (%) | Population Membrane Permeable-Phenotype (%) | Population Mitochondria Different-Phenotype (%) | Population Mitotic Cells (%) | Population Normal (%) | Population Pyknosed Nuclei (%) | Population Tubulin-Different-Phenotype (%) | Total Cell Count
CCN1CCN(Cc2ccc(Nc3ncc(F)c(-c4cc(F)c5nc(C)n(C(C)C)c5c4)n3)nc2)CC1.CS(=O)(=O)O | 3.24% and 4.8% | 28.78% and 13.6% | 0% and 0.79% | 1.25% and 0% | 96.25% and 58.82% | 30.16% and 40.2% | 100% and 99.21% | 67.99% and 81.6% | 85% and 58.82% | 278 and 126
CC(C)c1noc(N2CCC(COc3ccc(-c4ccc(S(C)(=O)=O)cc4)nc3)CC2)n1 [GSK-1292263] | 10% and 13% | 79% and 78% | 10% and 5% | 0% | 50% and 37% | 67% and 69% | 89% and 94% | 9% and 8% | 28% and 18% | 506 and 595
O=c1cccc2n1C[C@@H]1CNC[C@H]2C1 [CYTISINICLINE] | 5.36% and 2.25% | 85.61% and 79.15% | 0.14% and 0% | 5.39% and 1.78% | 8.88% and 16.01% | 90.23% and 80.3% | 99.86% and 100% | 9.03% and 18.59% |  | 
CCc1nn2c(C)cc(C)nc2c1Cc1ccc(-c2nnc(C3CCNCC3)o2)cc1 | 14% and 12% | 72% and 80% | 4% and 3% | 0% | 59% and 56% | 45% and 50% | 95% and 96% | 13% and 6% | 32% and 26% | 517 and 607

Same assay, conditions: human, 48 h, 10 µM, compound concentration 10 uM

SMILES | Population Apoptotic (%)
CC(C)c1noc(N2CCC(COc3ccc(-c4ccc(S(C)(=O)=O)cc4)nc3)CC2)n1 [GSK-1292263] | 32% and 30%
O=c1cccc2n1C[C@@H]1CNC[C@H]2C1 [CYTISINICLINE] | 9.77% and 19.7%
CCc1nn2c(C)cc(C)nc2c1Cc1ccc(-c2nnc(C3CCNCC3)o2)cc1 | 54% and 50%
